Data reported in ChEMBL document CHEMBL1149259, “Potent N-(1,3-thiazol-2-yl)pyridin-2-amine vascular endothelial growth factor receptor tyrosine kinase inhibitors with excellent pharmacokinetics and low affinity for the hERG ion channel” (J Med Chem, 2004).
The source made the active and inactive calls. No cut-off for these calls is given here.

Tests used:
[1] = Volume of distribution in Beagle dog at 0.25 mg/kg, iv and 1 mg/kg, po; assay type: ADME, organism-based, Canis lupus familiaris; conditions: in vivo, read-out: Vdss
Method in brief: (§1)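 Fasted beagle dogs, two per compound; iv 0.25 mg/kg as a DMSO solution, po 1 mpk as a solution in HCl-acidified methocel or 0.05 M citric acid (aq). Half-life, plasma clearance and steady-state volume of distribution taken from the iv leg; values are the average of the two dogs.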

[2] = Clearance in Beagle dog at 0.25 mg/kg, iv and 1 mg/kg, po; assay type: ADME, organism-based, Canis lupus familiaris; conditions: in vivo; method in brief: as §1
[3] = Half life in Beagle dog at 0.25 mg/kg, iv and 1 mg/kg, po; assay type: ADME, organism-based, Canis lupus familiaris; conditions: in vivo; method in brief: as §1
[4] = biological target: Voltage-gated inwardly rectifying potassium channel KCNH2 (Homo sapiens, UniProt Q12809); assay: Displacement of [35S][…] from human ERG expressed in HEK293 cells; assay type: cell-based; conditions: read-out: Inflection point
Chain of Voltage-gated inwardly rectifying potassium channel KCNH2 (Q12809 whole entry): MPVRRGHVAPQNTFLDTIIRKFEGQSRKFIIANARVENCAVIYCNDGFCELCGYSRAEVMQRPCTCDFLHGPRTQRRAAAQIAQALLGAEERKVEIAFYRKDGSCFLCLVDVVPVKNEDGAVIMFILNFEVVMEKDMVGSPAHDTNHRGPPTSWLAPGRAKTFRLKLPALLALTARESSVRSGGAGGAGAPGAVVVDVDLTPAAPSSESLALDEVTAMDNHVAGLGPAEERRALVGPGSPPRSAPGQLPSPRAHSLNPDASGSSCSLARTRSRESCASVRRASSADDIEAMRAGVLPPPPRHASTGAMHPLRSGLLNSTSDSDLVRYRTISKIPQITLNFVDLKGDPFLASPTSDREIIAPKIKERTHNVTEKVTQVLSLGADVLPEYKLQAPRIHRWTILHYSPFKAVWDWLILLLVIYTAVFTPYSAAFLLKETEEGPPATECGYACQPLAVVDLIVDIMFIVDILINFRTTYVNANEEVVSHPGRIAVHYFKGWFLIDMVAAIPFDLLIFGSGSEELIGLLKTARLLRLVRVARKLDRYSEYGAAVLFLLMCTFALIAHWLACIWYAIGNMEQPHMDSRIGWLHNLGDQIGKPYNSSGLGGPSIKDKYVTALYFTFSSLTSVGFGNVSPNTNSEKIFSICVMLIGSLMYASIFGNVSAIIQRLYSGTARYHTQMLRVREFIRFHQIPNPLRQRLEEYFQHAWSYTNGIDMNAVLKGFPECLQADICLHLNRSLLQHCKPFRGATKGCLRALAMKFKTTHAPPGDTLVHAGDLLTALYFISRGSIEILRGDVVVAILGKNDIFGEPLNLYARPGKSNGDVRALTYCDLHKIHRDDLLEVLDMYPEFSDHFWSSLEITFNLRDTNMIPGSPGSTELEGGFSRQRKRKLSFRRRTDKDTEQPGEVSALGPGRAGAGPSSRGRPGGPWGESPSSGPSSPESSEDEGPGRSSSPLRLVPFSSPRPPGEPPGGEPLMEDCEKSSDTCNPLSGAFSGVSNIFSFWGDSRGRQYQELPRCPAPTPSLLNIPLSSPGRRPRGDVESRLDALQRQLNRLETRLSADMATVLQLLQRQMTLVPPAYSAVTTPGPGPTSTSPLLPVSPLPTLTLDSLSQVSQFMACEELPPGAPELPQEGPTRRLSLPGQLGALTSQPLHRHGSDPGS

Cytochrome P450 3A4 = Cytochrome P450 3A4 (Homo sapiens, UniProt P08684); assay: Inhibition of human CYP3A4; assay type: ADME
Chain of Cytochrome P450 3A4 (P08684 whole entry): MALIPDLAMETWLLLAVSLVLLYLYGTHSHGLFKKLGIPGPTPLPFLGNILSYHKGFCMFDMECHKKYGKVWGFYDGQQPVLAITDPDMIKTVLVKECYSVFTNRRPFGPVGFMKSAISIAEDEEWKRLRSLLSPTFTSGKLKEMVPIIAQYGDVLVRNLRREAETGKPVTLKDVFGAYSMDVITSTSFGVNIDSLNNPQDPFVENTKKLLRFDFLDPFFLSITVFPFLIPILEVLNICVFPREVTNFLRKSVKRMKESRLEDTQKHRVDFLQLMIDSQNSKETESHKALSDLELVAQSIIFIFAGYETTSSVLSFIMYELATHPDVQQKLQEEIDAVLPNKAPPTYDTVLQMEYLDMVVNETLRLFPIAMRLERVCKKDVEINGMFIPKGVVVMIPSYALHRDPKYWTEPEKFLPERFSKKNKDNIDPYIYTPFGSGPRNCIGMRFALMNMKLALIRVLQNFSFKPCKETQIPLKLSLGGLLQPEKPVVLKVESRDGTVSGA
Method in brief: (§2)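 Human liver microsomes; inhibition of probe-substrate metabolism measured with diclofenac (CYP2C9), […] (CYP2D6) and testosterone (CYP3A4).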

Cytochrome P450 2D6 = Cytochrome P450 2D6 (Homo sapiens, UniProt P10635); assay: Inhibition of human CYP2D6; assay type: ADME; method in brief: as §2
Chain of Cytochrome P450 2D6 (P10635 whole entry): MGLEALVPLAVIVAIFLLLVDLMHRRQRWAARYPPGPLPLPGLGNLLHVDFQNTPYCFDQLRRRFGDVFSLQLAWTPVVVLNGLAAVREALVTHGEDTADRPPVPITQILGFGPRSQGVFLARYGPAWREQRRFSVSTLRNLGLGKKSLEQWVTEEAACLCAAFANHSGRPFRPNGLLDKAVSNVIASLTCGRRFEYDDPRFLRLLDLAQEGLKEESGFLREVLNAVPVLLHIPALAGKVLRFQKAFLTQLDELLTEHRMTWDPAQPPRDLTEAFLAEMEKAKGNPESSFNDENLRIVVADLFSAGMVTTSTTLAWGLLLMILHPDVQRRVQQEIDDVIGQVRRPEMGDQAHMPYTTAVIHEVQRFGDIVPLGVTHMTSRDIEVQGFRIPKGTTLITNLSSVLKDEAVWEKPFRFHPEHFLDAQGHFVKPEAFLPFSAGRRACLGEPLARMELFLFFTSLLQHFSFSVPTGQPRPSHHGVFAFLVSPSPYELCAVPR

Cytochrome P450 2C9 = Cytochrome P450 2C9 (Homo sapiens, UniProt P11712); assay: Inhibition of human CYP2C9; assay type: ADME; method in brief: as §2
Chain of Cytochrome P450 2C9 (P11712 whole entry): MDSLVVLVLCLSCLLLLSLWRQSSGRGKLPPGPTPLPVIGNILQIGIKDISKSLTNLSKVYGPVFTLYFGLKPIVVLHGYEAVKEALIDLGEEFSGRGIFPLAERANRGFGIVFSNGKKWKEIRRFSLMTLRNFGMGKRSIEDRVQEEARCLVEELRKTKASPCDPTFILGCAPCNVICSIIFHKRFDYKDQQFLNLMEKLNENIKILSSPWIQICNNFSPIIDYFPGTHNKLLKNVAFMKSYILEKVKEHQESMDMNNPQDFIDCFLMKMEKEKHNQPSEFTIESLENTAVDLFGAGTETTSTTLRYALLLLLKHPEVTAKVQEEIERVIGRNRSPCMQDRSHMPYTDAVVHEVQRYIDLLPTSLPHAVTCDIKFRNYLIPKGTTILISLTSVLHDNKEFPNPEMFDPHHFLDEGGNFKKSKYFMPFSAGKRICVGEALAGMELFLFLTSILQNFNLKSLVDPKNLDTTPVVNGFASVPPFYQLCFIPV

Canis familiaris [5] = assay: Increase in QT prolongation in anesthetized dog up to 22 uM plasma level; assay type: functional, organism-based; conditions: Canis lupus familiaris
[6] = biological target: T1, Vascular endothelial growth factor receptor 2 (Homo sapiens, UniProt P35968); assay: Inhibition of KDR
T1 sequence (P35968 whole entry): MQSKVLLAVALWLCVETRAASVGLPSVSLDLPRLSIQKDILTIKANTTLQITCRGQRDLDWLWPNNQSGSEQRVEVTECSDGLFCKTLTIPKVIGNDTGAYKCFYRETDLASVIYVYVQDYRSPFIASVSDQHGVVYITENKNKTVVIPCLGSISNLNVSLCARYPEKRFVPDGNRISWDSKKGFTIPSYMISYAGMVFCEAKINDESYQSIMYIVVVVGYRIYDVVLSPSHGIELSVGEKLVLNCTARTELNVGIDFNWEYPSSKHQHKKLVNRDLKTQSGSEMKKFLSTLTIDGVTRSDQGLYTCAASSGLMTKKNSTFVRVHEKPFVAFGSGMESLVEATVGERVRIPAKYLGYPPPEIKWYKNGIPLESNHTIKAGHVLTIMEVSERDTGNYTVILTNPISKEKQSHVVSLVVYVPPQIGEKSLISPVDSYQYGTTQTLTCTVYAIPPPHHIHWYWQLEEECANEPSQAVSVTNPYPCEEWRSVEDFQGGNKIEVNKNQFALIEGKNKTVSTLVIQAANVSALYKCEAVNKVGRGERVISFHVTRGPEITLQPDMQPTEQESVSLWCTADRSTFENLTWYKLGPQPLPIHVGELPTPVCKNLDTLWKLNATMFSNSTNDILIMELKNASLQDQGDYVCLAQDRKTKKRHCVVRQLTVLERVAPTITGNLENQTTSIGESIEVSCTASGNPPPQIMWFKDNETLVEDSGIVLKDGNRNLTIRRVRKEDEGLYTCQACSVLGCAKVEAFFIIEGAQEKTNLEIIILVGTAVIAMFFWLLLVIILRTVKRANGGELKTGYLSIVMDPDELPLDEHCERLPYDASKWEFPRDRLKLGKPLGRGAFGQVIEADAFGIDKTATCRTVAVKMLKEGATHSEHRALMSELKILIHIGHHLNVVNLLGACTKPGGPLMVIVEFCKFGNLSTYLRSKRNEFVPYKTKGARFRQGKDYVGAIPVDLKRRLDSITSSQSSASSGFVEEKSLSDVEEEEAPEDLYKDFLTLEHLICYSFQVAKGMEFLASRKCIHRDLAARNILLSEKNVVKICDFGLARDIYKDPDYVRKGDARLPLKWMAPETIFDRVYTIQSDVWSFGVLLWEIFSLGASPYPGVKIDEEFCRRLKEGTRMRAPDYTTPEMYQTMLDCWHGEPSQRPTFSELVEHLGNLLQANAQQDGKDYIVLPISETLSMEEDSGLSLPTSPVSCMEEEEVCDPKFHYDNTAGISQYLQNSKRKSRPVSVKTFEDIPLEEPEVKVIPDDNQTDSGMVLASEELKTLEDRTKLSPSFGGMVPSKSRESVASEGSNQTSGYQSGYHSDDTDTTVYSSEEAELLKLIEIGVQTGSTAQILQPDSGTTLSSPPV

[7] = biological target: T1, Vascular endothelial growth factor receptor 2; assay: Inhibition of VEGF-induced KDR autophosphorylation expressed in HEK293 cells; assay type: functional, cell-based
[8] = Metabolic stability in rat liver microsome; assay type: ADME; conditions: liver microsomes
Canis familiaris [9] = assay: Increase in QT prolongation in anesthetized dog up to 60 uM plasma level; conditions: Canis lupus familiaris
[10] = Lipophilicity, log P of the compound; assay type: physicochemical; conditions: octanol/water
[11] = Half life in Beagle dog at 1 mg/kg, iv and 1 mg/kg, po; assay type: ADME, organism-based, Canis lupus familiaris; conditions: in vivo
Method in brief: (§3)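 Fasted beagle dogs, two per compound; iv 1 mg/kg as a DMSO solution; po 1 mg/kg as a solution in 0.05 M citric acid (aq) or HCl-acidified methocel. Plasma half-life, clearance, Vdss and oral bioavailability F taken as the average of the two dogs.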

[12] = Volume of distribution in Beagle dog at 1 mg/kg, iv and 1 mg/kg, po; assay type: ADME, organism-based, Canis lupus familiaris; conditions: in vivo, read-out: Vdss; method in brief: as §3
[13] = Bioavailability in Beagle dog at 1 mg/kg, iv and 1 mg/kg, po; assay type: ADME, organism-based, Canis lupus familiaris; conditions: in vivo; method in brief: as §3
[14] = Clearance in Beagle dog at 1 mg/kg, iv and 1 mg/kg, po; assay type: ADME, organism-based, Canis lupus familiaris; conditions: in vivo; method in brief: as §3
Rattus norvegicus = assay: Metabolic stability measured as N-Glucuronidation of the parent compound in iv dosed rat; assay type: ADME, organism-based; conditions: in vivo
Rhesus monkey = assay: Metabolic stability measured as N-Glucuronidation of the parent compound in iv dosed rhesus monkey; assay type: ADME, organism-based, Macaca mulatta; conditions: in vivo
[15] = Clearance in Sprague-Dawley rat at 2 mg/kg, iv and 10 mg/kg, po; assay type: ADME, organism-based; conditions: in vivo
Method in brief: (§4)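 Fasted male Sprague-Dawley rats, three per group: 2 mg/kg bolus iv as a DMSO solution and 10 mg/kg by oral gavage as a solution in 0.05 M citric acid. Clearance, Vdss and F given as mean with standard deviation.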

[16] = Clearance in rhesus monkey at 1 mg/kg, iv and 1 mg/kg, po; assay type: ADME, organism-based, Macaca mulatta; conditions: in vivo
Method in brief: (§5)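 Fasted rhesus monkeys, two, crossover design: 1 mg/kg po as a solution in 0.05 M citric acid, and on a separate occasion 1 mg/kg iv as a DMSO solution. Half-life, clearance, Vdss and F reported as the two-animal average.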

[17] = biological target: Vascular endothelial growth factor receptor 2 (Mus musculus, UniProt P35918); assay: Inhibition of VEGF-induced mouse lung KDR phosphorylation
Method in brief: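 Tyrosine phosphorylation of lung KDR compared between treated and untreated lungs as a function of dose and time after dosing. In vivo IC50 expressed as plasma concentration.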

[18] = Volume of distribution in Sprague-Dawley rat at 2 mg/kg, iv and 10 mg/kg, po; assay type: ADME, organism-based; conditions: in vivo, read-out: Vdss; method in brief: as §4
[19] = Volume of distribution in rhesus monkey at 1 mg/kg, iv and 1 mg/kg, po; assay type: ADME, organism-based, Macaca mulatta; conditions: in vivo, read-out: Vdss; method in brief: as §5
[20] = Bioavailability in rhesus monkey at 1 mg/kg, iv and 1 mg/kg, po; assay type: ADME, organism-based, Macaca mulatta; conditions: in vivo; method in brief: as §5
Homo sapiens = species: Homo sapiens; assay: Protein binding in human plasma; conditions: read-out: PPB (converted)
Canis familiaris [21] = assay: Increase in QT prolongation in anesthetized dog at 0.59 uM plasma level; assay type: functional, Canis lupus familiaris

Compound | IC50 [6] [nM] | IC50 [7] [nM] | logP [10] | Vd [12] [L/kg] | bioavailability [13] [%] | clearance [14] [mL/min/kg] | IC50 [4] [nM] | further results
N#Cc1cnc(Nc2cc(CN3CCN(C(N)=O)CC3)ccn2)s1 |  |  |  |  |  |  | 24700 | Vd [1]: 0.34 L/kg; clearance [2]: 2.6 mL/min/kg; half-life [3]: 2.9 h
CNC(=O)N1CCN(Cc2ccnc(Nc3ncc(C#N)s3)c2C)CC1 |  |  |  |  |  |  |  | IC50 (Cytochrome P450 3A4): > 100000 nM; IC50 (Cytochrome P450 2D6): > 100000 nM; IC50 (Cytochrome P450 2C9): > 100000 nM; Activity (Canis familiaris [5]): inactive
c1ccc(-c2cnc(Nc3cc(CN4CCCC4)ccn3)s2)cc1 | 3 | 15 |  |  |  |  |  | half-life [8]: 8 min
CS(=O)(=O)N1CCN(Cc2ccnc(Nc3ncc(-c4ccccc4)s3)c2)CC1 |  |  |  |  |  |  | 130 | 
CC(=O)N1CCN(Cc2ccnc(Nc3ncc(-c4ccccc4)s3)c2)CC1 | 8 | 43 |  |  |  |  | 240 | 
CNC(=O)N1CCN(Cc2ccnc(N(c3ncc([14C]#N)s3)C3O[C@H](C(=O)O)[C@@H](O)[C@H](O)[C@H]3O)c2)CC1 (stereo partly specified) |  |  |  |  |  |  |  | Stability (Rattus norvegicus): 37.6%; Stability (Rhesus monkey): 63.3%
CN(C)C(=O)N1CCN(Cc2ccnc(Nc3ncc(C#N)s3)c2)CC1 | 10 | 40 | 2.74 |  |  |  | 3510 | fraction unbound (Homo sapiens): 0.041; Vd [1]: 0.88 L/kg; clearance [2]: 7.4 mL/min/kg; half-life [3]: 2 h
N#Cc1cnc(Nc2cc(CN3CCN(C(=O)CO)CC3)ccn2)s1 | 9 | 35 | 1.68 | 0.47 | 61 | 0.88 | 9870 | fraction unbound (Homo sapiens): 0.262; half-life [11]: 6.6 h
c1ccc(-c2cnc(Nc3ccc(CN4CCCC4)cn3)s2)cc1 |  |  |  |  |  |  | 8 | Activity (Canis familiaris [21]): 10%

The next lines start with results.

IC50 [6] [nM] | IC50 [7] [nM] | logP [10] | Vd [12] [L/kg] | bioavailability [13] [%] | clearance [14] [mL/min/kg] | Compound | IC50 [4] [nM] | further results
8 | 43 |  |  |  |  | N#Cc1cnc(Nc2cc(CN3CCOCC3)ccn2)s1 |  | Vd [1]: 1 L/kg; clearance [2]: 12.4 mL/min/kg; half-life [3]: 2.5 h
13 | 41 | 2.05 | 0.72 | 87 | 1.2 | CC(=O)N1CCN(Cc2ccnc(Nc3ncc(C#N)s3)c2)CC1 |  | Activity (Canis familiaris [9]): inactive; half-life [11]: 7.2 h
12 | 27 | 2.06 | 0.72 | 99 | 0.51 | CNC(=O)N1CCN(Cc2ccnc(Nc3ncc(C#N)s3)c2)CC1 | 9280 | clearance [15]: 13.3 mL/min/kg; clearance [16]: 17.2 mL/min/kg; IC50 [17]: 90 nM; IC50 (Cytochrome P450 3A4): > 50000 nM; Vd [18]: 1.5 L/kg; Vd [19]: 1.3 L/kg; IC50 (Cytochrome P450 2D6): > 50000 nM; IC50 (Cytochrome P450 2C9): > 50000 nM; bioavailability [20]: 43%
7 | 31 | 2.06 | 0.96 | 95 | 1.8 | CS(=O)(=O)C1CCN(Cc2ccnc(Nc3ncc(C#N)s3)c2)CC1 |  | 
